Measured values of several laboratories.
Protocols differ between the studies behind these lines.
Mode: inhibitor
CDK5 with p35: Cyclin-dependent kinase 5, with p35 (CDK5, Homo sapiens, UniProt Q00535)
CDK5 with p25: Cyclin-dependent kinase 5, with p25 (CDK5, Homo sapiens, UniProt Q00535)
CDK5: Cyclin-dependent kinase 5 (CDK5, Homo sapiens, UniProt Q00535)

Compound	target	assay	system	setting	inhibition
CNCc1ccc(-c2cc(-c3nc(-c4ccc(S(=O)(=O)C(C)C)cc4)cnc3N)on2)cc1	CDK5 with p35	enzyme activity	–	0.4 µM	0%
CCOc1cc(-c2nncn2C)ccc1Nc1ncc2cc(C)nc(NCC(C)(C)C)c2n1	CDK5 with p25	enzyme activity, FRET	–	1 µM	49%
Cc1ccc(-n2nc(C(C)(C)C)cc2NC(=O)Nc2ccc(OCCN3CCOCC3)c3ccccc23)cc1	CDK5 with p25	enzyme activity	–	10 µM	1%
COc1cc2ncnc(Nc3ccc(Oc4ccccc4)cc3C)c2cc1OC	CDK5 with p25	enzyme activity	–	1 µM	7%
CC[C@H](C)[C@H](NC(=O)[C@H](CCC(N)=O)NC(=O)[C@H](CC(C)C)NC(=O)[C@H](CCSC)NC(=O)[C@H](CCCCN)NC(=O)[C@H](CO)NC(=O)[C@H](CO)NC(=O)[C@H](CCSC)NC(=O)[C@H](CC(C)C)NC(=O)[C@H](CC(N)=O)NC(=O)[C@@H](NC(=O)[C@@H](NC(=O)[C@H](CO)NC(=O)[C@H](CC(C)C)NC(=O)[C@H](CS)NC(=O)[C@H](CCCNC(=N)N)NC(=O)[C@H](CC(=O)O)NC(=O)[C@H](Cc1c[nH]c2ccccc12)NC(=O)[C@H](Cc1ccccc1)NC(=O)[C@H](C)NC(=O)[C@H](CCC(=O)O)NC(=O)[C@@H](N)CCCCN)C(C)C)[C@@H](C)CC)C(=O)N[C@@H](CC(N)=O)C(=O)N[C@@H](C)C(=O)O	CDK5 with p25	enzyme activity, radiometric	–	10 µM	13%
COc1cc2ncnc(Nc3ccc(Oc4ccccc4)c(C)c3C)c2cc1OC	CDK5 with p35	enzyme activity	–	1 µM	-1%
CN1CC(Oc2cnc(C#N)cc2-c2ccn3nc(NC(=O)C4CC4)cc3c2)C1	CDK5 with p35	enzyme activity	–	1 µM	12%
CCN1CCN(Cc2ccc(NC(=O)c3ccc(C)c(Oc4ccnc5[nH]ccc45)c3)cc2C(F)(F)F)CC1	CDK5	target engagement in cells, chemoproteomics	Huh-7	10 µM	-42.6%
CN(C)C1CCN(CC#Cc2nn(C3CCCC3)c3nc(NCc4ccccc4)ncc23)C1 (stereo not shown)	CDK5 with p25	enzyme activity, FRET	–	10 µM	3%
COc1cc(-c2cc(-c3ccc(N4CCNCC4)cc3)cnc2C)cc(OC)c1OC	CDK5	enzyme activity	–	0.1 µM	2%
